Reference: ChEMBL document CHEMBL1148329, “Synthesis and structure-activity studies on N-[5-(1H-imidazol-4-yl)-5,6,7,8-tetrahydro-1-naphthalenyl]methanesulfonamide, an imidazole-containing alpha(1A)-adrenoceptor agonist” (J Med Chem, 2004)
Active and inactive are the calls of the source. The rule behind the calls is not given here.

Key:
[1] = tested on: Canis familiaris; test: Uroselectivity was determined by measuring effective dose required for 20 mmHg increase of mean arterial pressure (MAP) in vivo in dog; IA = Inactive; format: functional, organism-based; settings: Canis lupus familiaris; Artery
Summary of the method: (§1)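 Dog model recording intraurethral pressure (IUP) and mean arterial pressure (MAP) simultaneously. Increasing iv doses given, maximal effect of each dose taken. Doses giving a 5 mmHg rise in IUP (ED Δ5) or 20 mmHg rise in MAP (ED Δ20) were calculated, in nmol/kg ± SEM, n ≥ 4 (2 or 3 where footnoted).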

[2] = tested on: Canis familiaris; test: Uroselectivity was determined by measuring effective dose required for 5 mmHg increase of intraurethral pressure (IUP) in vivo in dog; IA = Inactive; format: functional, organism-based; settings: Canis lupus familiaris; summary of the method: as §1
[3] = molecular target: T1, Alpha-1D adrenergic receptor (Rattus norvegicus, UniProt P23944); test: In vitro binding affinity towards alpha-1D adrenergic receptor of rat clone in radioligand binding assay
T1 sequence (P23944 whole entry): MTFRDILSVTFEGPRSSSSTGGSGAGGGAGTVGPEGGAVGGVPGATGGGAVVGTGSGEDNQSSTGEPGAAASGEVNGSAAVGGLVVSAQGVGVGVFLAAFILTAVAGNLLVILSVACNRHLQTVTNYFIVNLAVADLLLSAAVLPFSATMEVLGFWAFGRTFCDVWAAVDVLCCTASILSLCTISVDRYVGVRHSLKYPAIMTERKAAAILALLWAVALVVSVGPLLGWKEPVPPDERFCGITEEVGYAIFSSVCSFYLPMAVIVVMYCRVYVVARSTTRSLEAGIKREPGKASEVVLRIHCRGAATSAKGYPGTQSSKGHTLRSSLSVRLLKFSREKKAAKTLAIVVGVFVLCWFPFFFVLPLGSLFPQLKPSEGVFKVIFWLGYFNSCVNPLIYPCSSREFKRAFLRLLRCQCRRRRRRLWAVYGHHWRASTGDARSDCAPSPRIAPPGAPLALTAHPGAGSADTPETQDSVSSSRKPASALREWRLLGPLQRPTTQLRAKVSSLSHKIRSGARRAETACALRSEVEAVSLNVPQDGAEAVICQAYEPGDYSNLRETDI
Summary of the method: (§2)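 Radioligand binding at α1 subtypes: α1A from rat submaxillary gland, α1B hamster clone, α1D rat clone. Run essentially per an earlier method.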

[4] = molecular target: T2, Alpha-1B adrenergic receptor (Mesocricetus auratus, UniProt P18841); test: In vitro binding affinity towards alpha-1B adrenergic receptor of hamster clone in radioligand binding assay; format: single protein; summary of the method: as §2
T2 sequence (P18841 whole entry): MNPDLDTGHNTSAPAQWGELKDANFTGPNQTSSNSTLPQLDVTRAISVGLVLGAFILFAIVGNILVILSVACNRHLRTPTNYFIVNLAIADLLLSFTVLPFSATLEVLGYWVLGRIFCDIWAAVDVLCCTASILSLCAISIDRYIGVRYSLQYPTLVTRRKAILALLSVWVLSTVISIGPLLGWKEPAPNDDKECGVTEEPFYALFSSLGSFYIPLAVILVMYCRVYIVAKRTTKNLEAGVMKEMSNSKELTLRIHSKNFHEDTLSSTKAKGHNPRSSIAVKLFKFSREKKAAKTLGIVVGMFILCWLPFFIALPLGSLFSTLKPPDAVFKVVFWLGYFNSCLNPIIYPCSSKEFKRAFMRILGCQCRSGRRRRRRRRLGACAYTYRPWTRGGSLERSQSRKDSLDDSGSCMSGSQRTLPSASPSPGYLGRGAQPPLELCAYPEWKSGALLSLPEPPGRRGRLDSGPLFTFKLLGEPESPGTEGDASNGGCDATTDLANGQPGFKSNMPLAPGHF

[5] = molecular target: T3, Alpha-1A adrenergic receptor (Rattus norvegicus, UniProt P43140); test: In vitro binding affinity towards alpha-1A adrenergic receptor of rat submaxillary gland in radioligand binding assay; summary of the method: as §2
T3 sequence (P43140 whole entry): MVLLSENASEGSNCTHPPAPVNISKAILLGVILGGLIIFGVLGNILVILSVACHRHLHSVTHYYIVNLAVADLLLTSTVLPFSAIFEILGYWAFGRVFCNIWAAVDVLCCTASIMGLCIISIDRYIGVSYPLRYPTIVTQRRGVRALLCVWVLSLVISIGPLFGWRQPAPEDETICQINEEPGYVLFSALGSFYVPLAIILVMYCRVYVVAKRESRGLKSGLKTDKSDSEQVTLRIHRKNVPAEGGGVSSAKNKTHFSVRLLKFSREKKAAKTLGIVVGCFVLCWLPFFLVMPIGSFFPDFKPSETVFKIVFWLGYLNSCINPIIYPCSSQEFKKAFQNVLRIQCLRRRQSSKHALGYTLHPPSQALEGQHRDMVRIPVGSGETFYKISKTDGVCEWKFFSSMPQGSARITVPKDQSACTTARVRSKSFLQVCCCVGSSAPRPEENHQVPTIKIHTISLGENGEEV

[6] = molecular target: Alpha adrenergic receptor 1A and 1B (Rattus norvegicus) (UniProt P15823+P43140); test: Selectivity is ratio of pKi (binding affinity) of alpha-1B receptor to that of alpha-1A receptor.; format: protein assay
[7] = molecular target: Alpha adrenergic receptor 1A and 1D (Rattus norvegicus) (UniProt P23944+P43140); test: Selectivity is ratio of pKi (binding affinity) of Alpha-1D to that of alpha1A; format: protein assay
[8] = molecular target: Alpha-1A adrenergic receptor (Oryctolagus cuniculus) (UniProt O02824); test: Functional agonism of the compounds to constrict tissue containing the alpha-1A adrenergic receptor in rabbit urethra; Inactive
[9] = molecular target: T4, Alpha-2A adrenergic receptor (Homo sapiens, UniProt P08913); test: In vitro binding affinity towards alpha-2A adrenergic receptor of human clone in radioligand binding assay
T4 sequence (P08913 whole entry): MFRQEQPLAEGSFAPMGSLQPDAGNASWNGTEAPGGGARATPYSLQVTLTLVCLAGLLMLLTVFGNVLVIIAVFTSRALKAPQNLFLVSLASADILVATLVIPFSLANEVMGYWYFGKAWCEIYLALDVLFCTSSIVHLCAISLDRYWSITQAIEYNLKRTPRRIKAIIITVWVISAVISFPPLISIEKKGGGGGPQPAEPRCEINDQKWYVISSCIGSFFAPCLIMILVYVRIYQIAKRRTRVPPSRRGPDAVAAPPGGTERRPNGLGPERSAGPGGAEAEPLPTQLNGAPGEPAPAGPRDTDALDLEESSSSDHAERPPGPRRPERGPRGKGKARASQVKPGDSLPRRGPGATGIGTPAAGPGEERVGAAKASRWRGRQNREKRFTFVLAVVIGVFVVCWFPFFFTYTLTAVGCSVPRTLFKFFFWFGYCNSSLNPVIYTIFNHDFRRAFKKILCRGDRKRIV

[10] = molecular target: T5, Alpha-1D adrenergic receptor (Rattus norvegicus) (UniProt P23944); test: Functional agonism of the compounds to constrict tissue containing the alpha-1D adrenergic receptor in rat aorta; format: tissue-based
T5 sequence (whole entry): T1 sequence (P23944 whole entry)
Summary of the method: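 Agonist dose–response curves were run on isolated tissue: rabbit urethra for α1A, rat spleen for α1B, and rat aorta for α1D.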

[11] = molecular target: T6, Alpha-1A adrenergic receptor (Oryctolagus cuniculus) (UniProt O02824); test: Efficacy relative to phenylephrine (PE) to constrict tissue containing the alpha-1A adrenergic receptor in rabbit urethra; format: functional, tissue-based
T6 sequence (whole entry): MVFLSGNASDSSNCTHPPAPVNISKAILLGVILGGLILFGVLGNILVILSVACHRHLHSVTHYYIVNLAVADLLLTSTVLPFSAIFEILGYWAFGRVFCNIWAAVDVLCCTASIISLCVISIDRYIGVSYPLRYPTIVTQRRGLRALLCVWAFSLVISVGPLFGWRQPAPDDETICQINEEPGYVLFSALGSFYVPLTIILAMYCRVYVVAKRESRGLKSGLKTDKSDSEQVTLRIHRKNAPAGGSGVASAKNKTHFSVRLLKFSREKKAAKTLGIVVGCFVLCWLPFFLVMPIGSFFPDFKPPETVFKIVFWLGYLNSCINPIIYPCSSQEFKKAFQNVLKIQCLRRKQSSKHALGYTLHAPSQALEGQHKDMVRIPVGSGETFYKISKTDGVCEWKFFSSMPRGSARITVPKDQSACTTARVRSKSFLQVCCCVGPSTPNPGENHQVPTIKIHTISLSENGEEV
Summary of the method: (§3)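 α1-agonist dose–response curves in isolated tissue: rabbit urethra (α1A), rat spleen (α1B), rat aorta (α1D). Agonist potency and efficacy read from the concentration–response curves.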

[12] = molecular target: T5, Alpha-1D adrenergic receptor (Rattus norvegicus); test: Efficacy relative to phenylephrine (PE) constrict tissue containing the alpha-1D adrenergic receptor in rat aorta; format: functional, tissue-based; summary of the method: as §3
[13] = tested on: Canis familiaris; test: Uroselectivity was determined by measuring effective dose required for 20 mmHg increase of mean arterial pressure (MAP) in vivo in dog; format: functional, Canis lupus familiaris, Artery; summary of the method: as §1
[14] = tested on: Canis familiaris; test: Uroselectivity was determined by measuring effective dose required for 5 mmHg increase of intraurethral pressure (IUP) in vivo in dog; format: functional, Canis lupus familiaris; summary of the method: as §1
[15] = molecular target: T7, Alpha-2B adrenergic receptor (Rattus norvegicus, UniProt P19328); test: In vitro binding affinity towards alpha-2B adrenergic receptor of rat neonatal lung in radioligand binding assay
T7 sequence (P19328 whole entry): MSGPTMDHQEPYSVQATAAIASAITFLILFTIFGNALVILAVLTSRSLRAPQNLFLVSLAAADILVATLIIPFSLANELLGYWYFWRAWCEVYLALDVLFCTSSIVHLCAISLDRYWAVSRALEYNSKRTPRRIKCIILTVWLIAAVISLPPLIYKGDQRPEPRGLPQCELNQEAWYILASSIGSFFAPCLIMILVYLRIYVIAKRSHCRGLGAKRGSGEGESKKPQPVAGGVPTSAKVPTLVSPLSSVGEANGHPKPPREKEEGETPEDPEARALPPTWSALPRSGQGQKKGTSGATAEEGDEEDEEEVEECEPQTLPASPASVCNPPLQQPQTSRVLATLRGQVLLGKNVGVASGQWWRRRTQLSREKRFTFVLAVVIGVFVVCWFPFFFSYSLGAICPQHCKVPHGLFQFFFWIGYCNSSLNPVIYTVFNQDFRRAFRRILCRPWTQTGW

[16] = molecular target: T8, Alpha-1A adrenergic receptor (Bos taurus, UniProt P18130); test: In vitro binding affinity towards alpha-1A adrenergic receptor of bovine clone in radioligand binding assay
T8 sequence (P18130 whole entry): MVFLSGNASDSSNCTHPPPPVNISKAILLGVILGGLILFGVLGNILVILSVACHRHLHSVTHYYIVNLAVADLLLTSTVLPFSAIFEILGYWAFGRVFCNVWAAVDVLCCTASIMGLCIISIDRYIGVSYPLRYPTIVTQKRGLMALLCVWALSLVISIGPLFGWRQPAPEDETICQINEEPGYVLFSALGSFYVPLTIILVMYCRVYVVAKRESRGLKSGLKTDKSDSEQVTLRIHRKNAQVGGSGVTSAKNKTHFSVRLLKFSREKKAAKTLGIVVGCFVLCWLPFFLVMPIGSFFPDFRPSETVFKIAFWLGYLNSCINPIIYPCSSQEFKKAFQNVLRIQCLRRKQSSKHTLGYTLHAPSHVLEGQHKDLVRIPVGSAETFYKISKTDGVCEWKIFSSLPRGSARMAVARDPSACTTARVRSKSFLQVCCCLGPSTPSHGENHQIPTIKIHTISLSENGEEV

Sequence of Alpha adrenergic receptor 1A and 1B (Rattus norvegicus) (P15823 whole entry, looked up, one chain of several): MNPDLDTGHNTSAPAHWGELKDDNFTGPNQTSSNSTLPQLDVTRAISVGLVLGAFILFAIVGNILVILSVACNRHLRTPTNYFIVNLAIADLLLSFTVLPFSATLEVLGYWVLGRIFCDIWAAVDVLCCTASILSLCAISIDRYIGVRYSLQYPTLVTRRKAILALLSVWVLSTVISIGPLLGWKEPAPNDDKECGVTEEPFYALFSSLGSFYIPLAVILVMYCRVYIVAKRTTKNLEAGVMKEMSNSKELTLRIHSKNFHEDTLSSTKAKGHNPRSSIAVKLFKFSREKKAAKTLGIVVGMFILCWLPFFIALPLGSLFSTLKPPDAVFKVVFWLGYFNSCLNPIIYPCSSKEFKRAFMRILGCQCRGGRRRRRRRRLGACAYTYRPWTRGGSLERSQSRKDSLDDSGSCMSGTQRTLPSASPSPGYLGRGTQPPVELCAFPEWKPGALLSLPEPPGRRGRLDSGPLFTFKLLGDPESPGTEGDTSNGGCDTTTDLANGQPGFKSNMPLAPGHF

Row | Ki [3] | Ki [4] | Ki [5] | Selectivity [6] | Selectivity [7] | pD2 [8] | Efficacy [11] | Structure (SMILES) | ED delta20 [1] | ED delta5 [2] | other results
1 |  |  |  |  |  |  |  | CS(=O)(=O)Nc1cccc2c1CCC=C2c1c[nH]cn1 | inactive | inactive | 
2 | > 10000 nM | > 10000 nM | 794 nM | > 10 | > 10 | inactive |  | CCS(=O)(=O)Nc1cccc2c1CCCC2CN (configuration not stated) |  |  | 
3 | 1000 nM | > 10000 nM | 501 nM | > 20 | 2 | inactive |  | CCS(=O)(=O)Nc1cccc(C2CCNC2)c1 (configuration not stated) |  |  | 
4 | 1480 nM | 2950 nM |  |  |  |  | 88% | CS(=O)(=O)Nc1c(O)ccc2c1CCCC2C1=NCCN1 (configuration not stated) |  |  | Ki [9]: 33.1 nM; pD2 [10]: 5.59; Efficacy [12]: 100%; ED delta20 [13]: 0.27 nM/kg; ED delta5 [14]: 0.16 nM/kg; Ki [15]: 245 nM
5 | 100 nM | 214 nM |  | 1 | 0.4 | inactive |  | O=S(=O)(Nc1cccc2c1CCCC2c1c[nH]cn1)c1ccc2ccccc2c1 (configuration not stated) |  |  | Ki [16]: 692 nM
6 |  |  |  |  |  |  | 40% | Cn1cnc(C2CCCc3c(NS(C)(=O)=O)cccc32)c1 (configuration not stated) | inactive | inactive | 
